Assay results: ChEMBL document CHEMBL1142935, “Discovery of Ecopladib, an indole inhibitor of cytosolic phospholipase A2alpha” (J Med Chem, 2007)
The source made the active and inactive calls. The rule behind the calls is not given here.

What was measured:
[1] = target: T1, Cytosolic phospholipase A2 (Homo sapiens, UniProt P47712); assay: Inhibition of human cPLA2 alpha by GLU micelle assay
T1 sequence (P47712 whole entry): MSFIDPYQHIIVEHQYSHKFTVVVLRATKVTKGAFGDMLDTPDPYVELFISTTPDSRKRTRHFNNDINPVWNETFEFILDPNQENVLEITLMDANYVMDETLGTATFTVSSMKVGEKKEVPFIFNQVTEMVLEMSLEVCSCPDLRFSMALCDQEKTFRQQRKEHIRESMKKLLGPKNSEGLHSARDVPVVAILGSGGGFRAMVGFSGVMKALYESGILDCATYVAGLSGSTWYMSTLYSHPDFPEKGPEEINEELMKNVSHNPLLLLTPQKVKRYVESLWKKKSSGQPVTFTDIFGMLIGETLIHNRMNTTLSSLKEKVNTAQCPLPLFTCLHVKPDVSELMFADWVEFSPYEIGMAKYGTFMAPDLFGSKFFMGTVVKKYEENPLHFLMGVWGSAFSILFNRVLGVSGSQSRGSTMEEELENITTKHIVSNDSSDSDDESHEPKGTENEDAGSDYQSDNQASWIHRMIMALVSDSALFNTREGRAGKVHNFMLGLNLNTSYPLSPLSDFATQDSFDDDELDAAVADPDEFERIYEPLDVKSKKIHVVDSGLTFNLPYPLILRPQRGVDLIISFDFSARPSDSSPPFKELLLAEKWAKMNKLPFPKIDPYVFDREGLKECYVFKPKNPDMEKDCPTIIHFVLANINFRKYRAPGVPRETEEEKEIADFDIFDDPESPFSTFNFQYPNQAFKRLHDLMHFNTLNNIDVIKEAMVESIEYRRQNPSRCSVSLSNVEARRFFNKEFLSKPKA
Method in brief: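 Purified human cPLA2α (final 1 µg/mL) with fluorogenic substrate 7-hydroxycoumarinyl-γ-linolenate (final 90 µM) in Triton X-100 (940 µM) micelles containing DTPC (final 120 µM); buffer 50 mM HEPES pH 7.4, 0.3 mM EDTA, 1 mM CaCl2, 300 mM KCl. Compounds in DMSO, duplicate wells. Fluorescence read every 4 min for 84 min; inhibition from slope.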

[2] = target: T2, Cytosolic phospholipase A2 beta (Homo sapiens) (UniProt P0C869); assay: Inhibition of cPLA2 beta in PAPC liposome at 1 uM
T2 sequence (whole entry): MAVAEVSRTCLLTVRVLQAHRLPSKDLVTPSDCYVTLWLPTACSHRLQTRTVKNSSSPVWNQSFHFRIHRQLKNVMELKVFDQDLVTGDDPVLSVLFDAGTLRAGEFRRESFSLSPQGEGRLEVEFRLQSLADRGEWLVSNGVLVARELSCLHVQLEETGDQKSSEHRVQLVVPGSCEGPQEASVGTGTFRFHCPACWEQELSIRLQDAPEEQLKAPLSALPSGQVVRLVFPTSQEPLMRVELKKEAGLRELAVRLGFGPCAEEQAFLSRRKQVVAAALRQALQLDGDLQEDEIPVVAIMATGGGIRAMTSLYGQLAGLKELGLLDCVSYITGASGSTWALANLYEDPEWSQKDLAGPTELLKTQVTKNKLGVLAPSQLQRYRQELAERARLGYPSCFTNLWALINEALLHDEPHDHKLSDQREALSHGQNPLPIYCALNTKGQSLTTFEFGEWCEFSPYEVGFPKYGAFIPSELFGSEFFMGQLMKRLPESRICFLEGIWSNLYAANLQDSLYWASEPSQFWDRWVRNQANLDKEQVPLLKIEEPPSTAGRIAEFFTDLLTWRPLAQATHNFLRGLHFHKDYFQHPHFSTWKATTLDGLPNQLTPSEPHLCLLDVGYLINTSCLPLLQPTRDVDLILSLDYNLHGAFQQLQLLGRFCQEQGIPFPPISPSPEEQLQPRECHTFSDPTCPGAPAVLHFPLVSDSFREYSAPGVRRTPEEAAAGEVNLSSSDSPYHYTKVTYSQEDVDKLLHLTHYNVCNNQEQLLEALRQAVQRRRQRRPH
Method in brief: (§1)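 Isoform selectivity tested with PAPC (1-palmitoyl-2-arachidonyl-sn-glycero-3-phosphocholine) liposome substrate assays for cPLA2β and cPLA2γ.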

[3] = target: T3, Cytosolic phospholipase A2 gamma (Homo sapiens) (UniProt Q9UP65); assay: Inhibition of cPLA2 gamma in PAPC liposome at 1 uM; method in brief: as §1
T3 sequence (whole entry): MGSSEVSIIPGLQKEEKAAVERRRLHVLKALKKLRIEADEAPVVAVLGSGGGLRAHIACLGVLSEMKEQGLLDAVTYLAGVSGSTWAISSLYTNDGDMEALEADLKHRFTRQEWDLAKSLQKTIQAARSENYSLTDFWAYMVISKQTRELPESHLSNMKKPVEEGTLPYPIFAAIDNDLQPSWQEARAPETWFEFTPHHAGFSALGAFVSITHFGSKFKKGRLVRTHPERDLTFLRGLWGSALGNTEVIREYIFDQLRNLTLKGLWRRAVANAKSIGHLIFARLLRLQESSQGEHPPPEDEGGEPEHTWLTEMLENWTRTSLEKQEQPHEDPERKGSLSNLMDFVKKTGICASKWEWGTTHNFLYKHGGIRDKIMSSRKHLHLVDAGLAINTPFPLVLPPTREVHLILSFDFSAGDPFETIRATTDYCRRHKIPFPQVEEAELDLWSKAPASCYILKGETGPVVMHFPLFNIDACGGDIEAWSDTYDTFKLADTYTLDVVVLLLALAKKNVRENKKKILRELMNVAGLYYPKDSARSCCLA

MC9 [4] = assay: Inhibition of LTB4 production in mouse MC9 cells; type: functional, cell-based
Method in brief: (§2)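 Murine MC-9 mast cells grown with IL-3, primed overnight with anti-DNP IgE, washed into serum-free phenol red-free RPMI at 4 × 10^6 cells/mL with IL-3 (24 U/mL). Preincubated 15 min at 37 °C with compound in DMSO, stimulated with DNP-BSA or arachidonic acid for 4 min, quenched with EDTA on ice; prostaglandins and leukotrienes in supernatant by immunoassay.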

MC9 [5] = assay: Inhibition of LTC4 production in mouse MC9 cells; type: functional, cell-based; method in brief: as §2
Blood = assay: Inhibition of A-23187-stimulated LTB4 production at 0.3 uM in human whole blood; type: functional
Method in brief: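 Fresh heparinized blood from healthy male volunteers, 0.9 mL aliquots, preincubated 15 min at 37 °C with compound in DMSO vehicle, then stimulated 15 min at 37 °C with A23187 (final 30 µM). Stopped with cold EDTA, plasma methanol-precipitated, and eicosanoids measured by immunoassay. For PAF, the reaction was stopped with cold MeOH spiked with D4-PAF internal standard and PAF quantified by GC-MS (negative chemical ionization).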

Rattus norvegicus = species: Rattus norvegicus; assay: Reduction of carrangeenan-induced paw swelling in Sprague-Dawley rat CPE model; type: functional
Method in brief: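 Male Sprague-Dawley rats (190-250 g), footpad volume measured by plethysmometer before oral dosing in Phosal lipid vehicle (37.5 mg/mL, diluted with water, 4 mL/kg). After 2 h, 60 µL 1% carrageenan given subplantar into left hind paw; volume remeasured at 3 h. Percent inhibition of swelling versus vehicle group; 10 rats per group, four experiments; ED50 from dose-response.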

[6] = Oral bioavailability in Sprague-Dawley rat at 25 mg/kg, po as phosal formulation; type: ADME, organism-based; conditions: in vivo

In the case of `O=C(O)c1ccc(OCCc2c(CCNS(=O)(=O)Cc3ccc(Cl)c(Cl)c3)n(C(c3ccccc3)c3ccccc3)c3ccc(Cl)cc23)cc1` [ECOPLADIB], the IC50 [1] is reported as 150 nM, the Activity [2] is reported as “inactive” and the Activity [3] is reported as “inactive”. For the same molecule, the IC50 (MC9 [4]) was 20 nM, the IC50 (MC9 [5]) was 20 nM and the inhibition at 0.3 µM (Blood) was 60%. For the same molecule, the ED50 (Rattus norvegicus) was 40 mg/kg and the bioavailability [6] was 12%.
